Columns and labels:
[1] = target: Epidermal growth factor receptor (Homo sapiens) (UniProt P00533); experiment: Inhibition of EGFR in human A-375 cells assessed as protein concentration incubated for 1 hrs by ELISA (reference value: 8.91 ng/ml); format: cell-based
In short: (§1)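 Human EGFR or telomerase measured by sandwich ELISA. Samples and standards incubated 90 min at 37 °C, then biotinylated detection antibody 1 h, avidin-HRP 30 min and substrate about 15 min, all at 37 °C. Reaction stopped and OD read at 450 nm. Concentration taken from the standard curve.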

[2] = Cytotoxicity against human oral epithelial cells (OEC) assessed as growth inhibition at 100 ug/mL incubated for 48 hrs by SRB assay relative to control; format: toxicity, cell-based, Oral epithelial cell; conditions: at 100 µg/mL, read-out: GI
In short: (§2)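 SRB assay: cells seeded at 3×10^3/well, allowed 24 h to attach, then exposed to 100 µg/mL for 48 h, three wells per concentration, DMSO 1% v/v vehicle control. Cells fixed with 20% trichloroacetic acid and stained with 0.4% SRB, then OD read at 570 nm. Survival fraction taken as treated OD/control OD.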

[3] = tested on: A-375; experiment: Cell cycle arrest in human A-375 cells assessed as increase in accumulation of cells at G0/G1 phase at 3.1 microM incubated for 48 hrs by PI staining based flow cytometry analysis (reference value: 17.29 %)
[4] = tested on: HepG2; experiment: Cytotoxicity against human HepG2 cells assessed as inhibition of cell growth incubated for 48 hrs by SRB assay; format: functional, cell-based; conditions: HepG2, 48 h
In short: (§3)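 Cells plated at 3×10^3/well and left 24 h to attach. Treated at 12.5, 25, 50 and 62.5 µg/mL for 48 h, three wells per concentration, with DMSO (1% v/v) vehicle control. Fixed with 20% TCA, stained with 0.4% SRB, OD read at 570 nm. Survival fraction = treated OD/control OD. IC50 from sigmoidal dose-response curve fitting.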

[5] = tested on: A-375; experiment: Induction of apoptosis in human A-375 cells assessed as downregulation of CDK6 expression by measuring fold change at 5.04 microg/ml incubated for 1 hrs by ELISA; format: functional; conditions: dose 5.04 µg/ml
In short: (§4)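 Sandwich ELISA with plate precoated with capture antibody for each of caspase-3, -8, -9, CDK2, CDK4 and CDK6. Samples and a 7-point standard incubated 1 h at 37 °C, then biotinylated antibody 1 h, avidin-HRP 30 min and TMB 10-20 min. Reaction stopped with sulphuric acid and read at 450 nm. Duplicate readings, zero standard subtracted, amounts taken from the standard curve.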

[6] = tested on: MCF7; experiment: Antiproliferative activity against human MCF7 cells assessed as growth inhibition at 100 ug/mL incubated for 48 hrs by SRB assay relative to control; format: functional; conditions: read-out: GI; in short: as §2
[7] = target: Telomerase reverse transcriptase (Homo sapiens) (UniProt O14746); experiment: Inhibition of telomerase in human A-375 cells assessed as protein concentration incubated for 1 hrs by ELISA (reference value: 3.56 ng/ml); format: cell-based; in short: as §1
[8] = tested on: MG-63; experiment: Antiproliferative activity against human MG-63 cells assessed as growth inhibition at 100 ug/mL incubated for 48 hrs by SRB assay relative to control; format: functional; conditions: read-out: GI; in short: as §2
[9] = tested on: A-375; experiment: Antiproliferative activity against human A-375 cells assessed as growth inhibition at 100 ug/mL incubated for 48 hrs by SRB assay relative to control; format: functional; conditions: read-out: GI; in short: as §2
[10] = tested on: FaDu; experiment: Antiproliferative activity against human FaDu cells assessed as growth inhibition at 100 ug/mL incubated for 48 hrs by SRB assay relative to control; format: functional; conditions: read-out: GI; in short: as §2
[11] = tested on: A-375; experiment: Cytotoxicity against human A-375 cells assessed as inhibition of cell growth incubated for 48 hrs by SRB assay; format: functional, cell-based; conditions: A-375, 48 h; in short: as §3
[12] = tested on: HepG2; experiment: Antiproliferative activity against human HepG2 cells assessed as growth inhibition at 100 ug/mL incubated for 48 hrs by SRB assay relative to control; format: functional; conditions: read-out: GI; in short: as §2
[13] = target: Epidermal growth factor receptor (Homo sapiens) (UniProt P00533); experiment: Inhibition of EGFR in human A-375 cells assessed as downregulation of EGFR concentration by measuring fold change incubated for 1 hrs by ELISA; format: cell-based; in short: as §1
[14] = target: Telomerase reverse transcriptase (Homo sapiens) (UniProt O14746); experiment: Inhibition of telomerase in human A-375 cells assessed as downregulation of telomerase concentration by measuring fold change incubated for 1 hrs by ELISA; format: cell-based; in short: as §1
[15] = tested on: HCT-116; experiment: Antiproliferative activity against human HCT-116 cells assessed as growth inhibition at 100 ug/mL incubated for 48 hrs by SRB assay relative to control; format: functional; conditions: read-out: GI; in short: as §2
[16] = Antiproliferative activity against human HNO 97 cell line assessed as growth inhibition at 100 ug/mL incubated for 48 hrs by SRB assay relative to control; format: functional; conditions: read-out: GI; in short: as §2
[17] = tested on: Caco-2; experiment: Antiproliferative activity against human Caco-2 cells assessed as growth inhibition at 100 ug/mL incubated for 48 hrs by SRB assay relative to control; format: functional; conditions: read-out: GI; in short: as §2
[18] = tested on: A-375; experiment: Induction of apoptosis in human A-375 cells assessed as upregulation of caspase 9 expression by measuring fold change at 5.04 microg/ml incubated for 1 hrs by ELISA; format: functional; conditions: dose 5.04 µg/ml; in short: as §4
[19] = tested on: HeLa; experiment: Antiproliferative activity against human HeLa cells assessed as growth inhibition at 100 ug/mL incubated for 48 hrs by SRB assay relative to control; format: functional; conditions: read-out: GI; in short: as §2
[20] = tested on: HCT-116; experiment: Cytotoxicity against human HCT-116 cells assessed as inhibition of cell growth incubated for 48 hrs by SRB assay; format: functional, cell-based; conditions: HCT-116, 48 h; in short: as §3
[21] = tested on: A-375; experiment: Induction of apoptosis in human A-375 cells assessed as upregulation of caspase 8 expression by measuring fold change at 5.04 microg/ml incubated for 1 hrs by ELISA; format: functional; conditions: dose 5.04 µg/ml; in short: as §4
[22] = tested on: A-375; experiment: Induction of apoptosis in human A-375 cells assessed as downregulation of CDK2 expression by measuring fold change at 5.04 microg/ml incubated for 1 hrs by ELISA; format: functional; conditions: dose 5.04 µg/ml; in short: as §4
[23] = Cytotoxicity against HSF cells assessed as growth inhibition at 100 ug/mL incubated for 48 hrs by SRB assay relative to control; format: toxicity, cell-based; conditions: human, at 100 µg/mL, read-out: GI; in short: as §2
[24] = Cytotoxicity against human HNO 97 cell line assessed as inhibition of cell growth incubated for 48 hrs by SRB assay; format: functional, cell-based; conditions: HNO 97, 48 h; in short: as §3
[25] = tested on: A-375; experiment: Induction of apoptosis in human A-375 cells assessed as upregulation of caspase 3 expression by measuring fold change at 5.04 microg/ml incubated for 1 hrs by ELISA; format: functional; conditions: dose 5.04 µg/ml; in short: as §4
[26] = tested on: MDA-MB-468; experiment: Antiproliferative activity against human MDA-MB-468 cells assessed as growth inhibition at 100 ug/mL incubated for 48 hrs by SRB assay relative to control; format: functional; conditions: read-out: GI; in short: as §2
[27] = tested on: Huh-7; experiment: Antiproliferative activity against human Huh-7 cells assessed as growth inhibition at 100 ug/mL incubated for 48 hrs by SRB assay relative to control; format: functional; conditions: read-out: GI; in short: as §2
[28] = tested on: A-375; experiment: Induction of apoptosis in human A-375 cells assessed as downregulation of CDK4 expression by measuring fold change at 5.04 microg/ml incubated for 1 hrs by ELISA; format: functional; conditions: dose 5.04 µg/ml; in short: as §4

Sequence of Telomerase reverse transcriptase (Homo sapiens) (O14746 whole entry): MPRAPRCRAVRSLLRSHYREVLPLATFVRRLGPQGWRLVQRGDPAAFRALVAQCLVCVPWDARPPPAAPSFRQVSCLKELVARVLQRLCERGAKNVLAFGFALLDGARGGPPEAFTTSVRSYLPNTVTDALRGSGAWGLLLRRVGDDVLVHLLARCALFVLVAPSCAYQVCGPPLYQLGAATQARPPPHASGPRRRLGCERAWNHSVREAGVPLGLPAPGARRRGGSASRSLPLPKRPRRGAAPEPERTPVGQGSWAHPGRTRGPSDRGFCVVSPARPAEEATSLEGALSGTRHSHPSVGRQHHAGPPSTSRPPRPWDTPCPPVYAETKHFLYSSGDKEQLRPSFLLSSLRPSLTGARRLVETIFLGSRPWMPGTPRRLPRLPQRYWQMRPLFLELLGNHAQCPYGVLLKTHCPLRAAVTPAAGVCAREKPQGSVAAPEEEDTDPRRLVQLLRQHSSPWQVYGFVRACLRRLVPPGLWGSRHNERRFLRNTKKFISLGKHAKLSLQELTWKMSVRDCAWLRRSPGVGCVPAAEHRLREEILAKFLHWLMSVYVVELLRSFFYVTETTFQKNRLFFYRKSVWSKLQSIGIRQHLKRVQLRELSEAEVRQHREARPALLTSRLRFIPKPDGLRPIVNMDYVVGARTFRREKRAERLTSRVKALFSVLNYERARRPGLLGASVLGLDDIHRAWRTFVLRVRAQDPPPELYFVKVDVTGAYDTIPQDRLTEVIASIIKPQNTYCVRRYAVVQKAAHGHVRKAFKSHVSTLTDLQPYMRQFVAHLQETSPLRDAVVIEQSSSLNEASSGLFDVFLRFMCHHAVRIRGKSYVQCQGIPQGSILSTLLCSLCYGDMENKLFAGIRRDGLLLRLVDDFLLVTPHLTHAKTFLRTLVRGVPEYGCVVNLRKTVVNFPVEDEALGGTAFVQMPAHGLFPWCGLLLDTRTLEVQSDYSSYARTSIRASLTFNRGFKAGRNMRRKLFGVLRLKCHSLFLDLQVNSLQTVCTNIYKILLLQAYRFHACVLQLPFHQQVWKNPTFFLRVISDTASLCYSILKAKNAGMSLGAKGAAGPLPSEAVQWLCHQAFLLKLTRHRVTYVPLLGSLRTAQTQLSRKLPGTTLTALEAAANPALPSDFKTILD
Sequence of Epidermal growth factor receptor (Homo sapiens) (P00533 whole entry): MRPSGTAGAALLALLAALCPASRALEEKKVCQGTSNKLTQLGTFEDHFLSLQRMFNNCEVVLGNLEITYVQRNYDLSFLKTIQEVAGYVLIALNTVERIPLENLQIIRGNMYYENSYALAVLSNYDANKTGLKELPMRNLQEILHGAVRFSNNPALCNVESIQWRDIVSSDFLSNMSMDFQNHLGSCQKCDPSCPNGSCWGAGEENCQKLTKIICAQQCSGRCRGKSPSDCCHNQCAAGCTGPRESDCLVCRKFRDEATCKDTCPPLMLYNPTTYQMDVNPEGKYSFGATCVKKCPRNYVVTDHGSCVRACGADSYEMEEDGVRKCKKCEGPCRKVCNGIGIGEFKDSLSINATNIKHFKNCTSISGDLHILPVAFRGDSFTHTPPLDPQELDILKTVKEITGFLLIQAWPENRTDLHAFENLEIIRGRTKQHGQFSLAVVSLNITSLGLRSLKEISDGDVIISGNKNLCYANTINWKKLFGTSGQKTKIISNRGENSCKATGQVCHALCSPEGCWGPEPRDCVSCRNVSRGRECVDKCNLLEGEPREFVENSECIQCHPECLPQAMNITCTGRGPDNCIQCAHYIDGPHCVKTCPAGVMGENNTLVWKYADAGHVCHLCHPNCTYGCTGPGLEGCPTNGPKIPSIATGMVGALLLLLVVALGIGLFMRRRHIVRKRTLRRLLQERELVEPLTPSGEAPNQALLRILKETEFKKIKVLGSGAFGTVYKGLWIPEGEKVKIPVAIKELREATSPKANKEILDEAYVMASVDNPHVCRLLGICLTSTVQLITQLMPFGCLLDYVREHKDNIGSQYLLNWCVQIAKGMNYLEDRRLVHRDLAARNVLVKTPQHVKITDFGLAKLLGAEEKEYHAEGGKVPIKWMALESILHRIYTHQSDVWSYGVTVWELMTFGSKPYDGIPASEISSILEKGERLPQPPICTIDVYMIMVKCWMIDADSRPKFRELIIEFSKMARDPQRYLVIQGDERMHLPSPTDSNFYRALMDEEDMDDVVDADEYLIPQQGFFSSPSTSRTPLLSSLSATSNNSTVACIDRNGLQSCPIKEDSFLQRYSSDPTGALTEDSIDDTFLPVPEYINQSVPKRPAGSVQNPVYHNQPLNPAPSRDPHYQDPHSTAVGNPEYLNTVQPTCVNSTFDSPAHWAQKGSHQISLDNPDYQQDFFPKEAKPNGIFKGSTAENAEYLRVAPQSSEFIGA

`COc1cccc(/C=N/NC(=O)c2nnn(-c3ccc(Cl)cc3)c2C)c1OC` gave an Activity [1] of 3.45 ng/mL, an inhibition at 48 h, 100 ug/mL [2] of 37% and an Activity [3] of 78.39%. For the same compound, the IC50 [4] was 31.2 µM, the “fold change (FC)” value [5] was 9.15 and the inhibition of growth at 100 µg/mL [6] was 70%. The Activity [7] was 1.31 ng/mL, the inhibition of growth at 100 µg/mL [8] was 65% and the inhibition of growth at 100 µg/mL [9] was 85%. The inhibition of growth at 100 µg/mL [10] was 76%, the IC50 [11] was 12.6 µM and the inhibition of growth at 100 µg/mL [12] was 80%. The fold change (FC) [13] was 2.58, the fold change (FC) [14] was 2.72 and the inhibition of growth at 100 µg/mL [15] was 82%. For the same compound, the inhibition of growth at 100 µg/mL [16] was 72%, the inhibition of growth at 100 µg/mL [17] was 55% and the “fold change (FC)” value [18] was 1.51. The inhibition of growth at 100 µg/mL [19] was 63%, the IC50 [20] was 13.3 µM and the “fold change (FC)” value [21] was 1.55. For the same compound, the “fold change (FC)” value [22] was 2.91, the inhibition at 48 h, 100 ug/mL [23] was 25% and the IC50 [24] was 13.3 µM. For the same compound, the “fold change (FC)” value [25] was 1.35, the inhibition of growth at 100 µg/mL [26] was 69% and the inhibition of growth at 100 µg/mL [27] was 62%. The “fold change (FC)” value [28] was 2.01.
